According to ChEMBL document CHEMBL1150775, “Synthesis and evaluation of estrogen agonism of diaryl 4,5-dihydroisoxazoles, 3-hydroxyketones, 3-methoxyketones, and 1,3-diketones: a compound set forming a 4D molecular library” (J Med Chem, 2008):
Values joined by “and” are separate entries in the source; they are usually repeats but may differ in a detail not shown here. Identical values can stand only once.

How the values were obtained:
Type in all cases: cell-based
[1] = biological target: Estrogen receptor beta (Homo sapiens) (UniProt Q92731); assay: Activation of human estrogen receptor beta expressed in HEK293 cells at 10 uM beta-galactosidase reporter gene assay relative to 3,17-beta-estradiol
Estrogen receptor beta (Homo sapiens), sequence (Q92731 whole entry): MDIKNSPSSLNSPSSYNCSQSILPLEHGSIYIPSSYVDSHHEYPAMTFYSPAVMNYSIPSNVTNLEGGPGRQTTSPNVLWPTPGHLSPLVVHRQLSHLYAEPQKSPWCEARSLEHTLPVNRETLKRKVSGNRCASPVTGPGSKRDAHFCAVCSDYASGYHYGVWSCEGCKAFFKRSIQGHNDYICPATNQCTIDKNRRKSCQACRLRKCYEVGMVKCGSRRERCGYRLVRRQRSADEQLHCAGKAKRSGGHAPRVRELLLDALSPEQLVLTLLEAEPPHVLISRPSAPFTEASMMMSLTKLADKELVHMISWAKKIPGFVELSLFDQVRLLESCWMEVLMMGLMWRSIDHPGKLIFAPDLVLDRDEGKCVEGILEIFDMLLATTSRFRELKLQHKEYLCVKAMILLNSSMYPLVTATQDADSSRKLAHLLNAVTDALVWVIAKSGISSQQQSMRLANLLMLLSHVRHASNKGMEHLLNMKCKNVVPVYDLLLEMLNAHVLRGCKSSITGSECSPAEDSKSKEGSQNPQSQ
Procedure, shortened: (§1)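 HEK293 cells seeded a day ahead in phenol-free DMEM with 5% delipidated FBS. Calcium phosphate transfection for 4 h with 5 ng ERα or ERβ expression vector, 75 ng pERE2TATA-LUC reporter and 20 ng pCMVβ control. Test compound at 10 µM (vehicle 0.1% v/v) for 24 h. Luciferase normalized to β-galactosidase. Activity = 100% × (test − vehicle)/(10 nM E2 − vehicle). Mean of ≥3 independent transfections.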

[2] = biological target: T1, Estrogen receptor (Homo sapiens) (UniProt P03372); assay: Activation of human estrogen receptor alpha expressed in HEK293 cells at 10 uM beta-galactosidase reporter gene assay relative to control
T1 sequence (whole entry): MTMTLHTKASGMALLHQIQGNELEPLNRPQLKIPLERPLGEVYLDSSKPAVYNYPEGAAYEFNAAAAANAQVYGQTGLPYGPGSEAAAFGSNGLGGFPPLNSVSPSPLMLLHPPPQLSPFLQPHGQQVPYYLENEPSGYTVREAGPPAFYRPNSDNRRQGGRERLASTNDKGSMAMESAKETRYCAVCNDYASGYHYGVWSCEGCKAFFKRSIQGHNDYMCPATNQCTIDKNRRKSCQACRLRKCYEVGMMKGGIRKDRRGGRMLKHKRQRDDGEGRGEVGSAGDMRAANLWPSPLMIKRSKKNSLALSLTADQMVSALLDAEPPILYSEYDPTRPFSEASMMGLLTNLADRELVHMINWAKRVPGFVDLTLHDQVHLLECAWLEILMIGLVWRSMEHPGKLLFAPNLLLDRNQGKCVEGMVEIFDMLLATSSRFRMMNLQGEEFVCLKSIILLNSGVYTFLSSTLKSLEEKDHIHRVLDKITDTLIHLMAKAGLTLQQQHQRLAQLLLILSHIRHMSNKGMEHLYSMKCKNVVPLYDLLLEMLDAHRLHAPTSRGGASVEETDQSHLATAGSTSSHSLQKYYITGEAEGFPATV
Procedure, shortened: (§2)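 Luciferase reporter in transiently transfected HEK293 cells. Cells received 5 ng ERα or ERβ vector, ERE2-TATA luciferase reporter and pCMVβ by calcium phosphate for 4 h. Compound at 10 µM for 24 h in phenol-free medium with delipidated serum. β-Gal-normalized luciferase expressed as fold activation over vehicle (0.1% v/v). Means ± SEM of ≥3 transfections.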

[3] = biological target: T1, Estrogen receptor (Homo sapiens); assay: Activation of human estrogen receptor alpha expressed in HEK293 cells at 10 uM by beta-galactosidase reporter gene assay relative to 3,17 beta-estradiol; procedure, shortened: as §1
[4] = biological target: T1, Estrogen receptor (Homo sapiens); assay: Activation of human estrogen receptor alpha expressed in HEK293 cells at 10 uM in presence of ICI-182780 beta-galactosidase reporter gene assay relative to control
Procedure, shortened: (§3)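 Antagonism format: transfection as for the agonist assay (ERα or ERβ vector, ERE2-TATA-LUC, pCMVβ; 4 h). Medium then contained 10 µM compound plus 1000 nM ICI-182,780 or vehicle for 24 h. β-Gal-normalized luciferase given as fold activation relative to vehicle. Means ± SEM of ≥3 independent transfections.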

[5] = biological target: Estrogen receptor beta (Homo sapiens) (UniProt Q92731); assay: Activation of human estrogen receptor beta expressed in HEK293 cells at 10 uM beta-galactosidase reporter gene assay relative to control; procedure, shortened: as §2
[6] = biological target: Estrogen receptor beta (Homo sapiens) (UniProt Q92731); assay: Activation of human estrogen receptor beta expressed in HEK293 cells at 10 uM in presence of ICI-182781 beta-galactosidase reporter gene assay relative to control; procedure, shortened: as §3

Compound	Activity [1]	Activity [2]	Activity [3]	Activity [4]	Activity [5]	Activity [6]
COC(CC(=O)Cc1cccc2ccccc12)Cc1cccc2ccccc12 (single isomer, unassigned; 64b)	0.4%	26.1	23.9%	1.1	–	–
c1ccc(CCC2=NOC(CCc3ccccc3)C2)cc1 (single isomer, unassigned; 18b)	-0.4%	126	43.9%	1	–	–
c1ccc(CCC2CC(c3ccccc3)=NO2)cc1 (single isomer, unassigned; 10a)	8.5%	–	22.8%	–	–	–
Fc1ccc(CC2CC(CCc3ccccc3)=NO2)cc1 (single isomer, unassigned)	7.4%	–	28.9%	–	–	–
Oc1cccc(CCC2=NOC(Cc3ccccc3)C2)c1 (single isomer, unassigned)	6.7%	–	19.2%	–	–	–
Oc1ccc(CC2CC(CCc3ccccc3O)=NO2)cc1 (single isomer, unassigned; 75b)	0.6%	–	6.2%	–	–	–
c1ccc(CCCC2=NOC(Cc3ccccc3)C2)cc1 (single isomer, unassigned)	5.1%	–	28.1%	–	–	–
COc1ccc(CC2CC(CCc3ccccc3)=NO2)cc1 (single isomer, unassigned; 50a)	10.6%	–	0.8%	–	–	–
Oc1ccc(CC2CC(CCc3ccccc3O)=NO2)cc1 (single isomer, unassigned; 75a)	2.5%	–	20.4%	–	–	–
Oc1ccc(CC2CC(CCc3ccccc3)=NO2)cc1 (single isomer, unassigned; 69b)	42.4%	–	105%	–	–	–
Oc1ccccc1CCC1=NOC(Cc2ccccc2)C1 (configuration not stated)	18.4%	–	111%	–	–	–
Oc1ccc(CCC2=NOC(Cc3ccc(F)cc3)C2)cc1 (single isomer, unassigned)	28.4%	–	77.8%	–	–	–
Oc1ccc(CCC2=NOC(Cc3ccc(O)cc3)C2)cc1 (configuration not stated)	4.1% and 12%	–	81.4% and 76.2%	–	–	–
COc1ccc(CC2CC(CCc3ccccc3)=NO2)cc1 (single isomer, unassigned; 50b)	13.2%	–	16.1%	–	–	–
Fc1ccc(CC2CC(CCc3ccccc3)=NO2)cc1 (configuration not stated)	11.2%	–	99.2%	–	–	–
Oc1ccc(CC2CC(CCc3ccccc3)=NO2)cc1 (single isomer, unassigned; 69a)	9.1%	–	34.2%	–	–	–

More lines, now with the values ahead:

Activity [1]	Activity [2]	Activity [3]	Activity [4]	Activity [5]	Activity [6]	Compound
4.7%	22.9	48.1%	1.6	4.2	0.7	COC(CC(=O)Cc1ccccc1)Cc1ccc2ccccc2c1 (racemic)
1.2%	–	1.3%	–	–	–	COc1ccc(CC(O)CC(=O)CCc2ccccc2)cc1 (single isomer, unassigned; 54b)
9.1%	–	24.7%	–	–	–	O=C(CCCc1ccccc1)CC(O)Cc1ccccc1 (configuration not stated)
0.3%	–	0.3%	–	–	–	COc1ccccc1CC(CC(=O)Cc1ccc2ccccc2c1)OC (single isomer, unassigned)
-6%	–	1.1%	–	–	–	c1ccc(CCC2CC(c3ccccc3)=NO2)cc1 (single isomer, unassigned; 10b)
-0.2%	–	-1.3%	–	–	–	c1ccc(CC2=NOC(Cc3ccccc3)C2)cc1 (single isomer, unassigned; 14a)
-7.1%	–	2.2%	–	–	–	O=C(CCCc1ccccc1)CC(O)CCc1ccccc1 (configuration not stated)
0.2%	–	12%	–	–	–	COC(CCc1ccccc1)CC(=O)Cc1ccccc1 (configuration not stated)
1.4%	8.7	24.3%	1	–	–	O=C(CCc1ccccc1)CC(=O)Cc1ccccc1
4.2%	–	27.7%	–	–	–	O=C(CCCc1ccccc1)CC(=O)Cc1ccccc1
-0.4%	–	0.5%	–	–	–	CS(C)=C(C(=O)Cc1ccccc1)C(=O)Cc1ccccc1
0.1%	–	0.2%	–	–	–	COc1ccccc1CC(CC(=O)Cc1ccc2ccccc2c1)OC (configuration not stated)
30.4%	–	24.5%	–	–	–	COC(CC(=O)CCCc1ccccc1)Cc1ccccc1 (configuration not stated)
-0.6%	–	0.2%	–	–	–	COC(CC(=O)Cc1ccc(F)cc1)Cc1cccc2ccccc12 (single isomer, unassigned; 62a)
20.1%	–	20.1%	–	–	–	O=C(CCc1ccccc1)CC(O)Cc1ccc2ccccc2c1 (single isomer, unassigned; 57b)
-1.2%	–	4.9%	–	–	–	COC(CC(=O)Cc1ccccc1)c1ccccc1 (configuration not stated)
147%	–	91.4%	–	–	–	O=C(CCCc1ccccc1)CC(O)c1ccccc1 (single isomer, unassigned; 24a)
8.1%	–	11.2%	–	–	–	c1ccc(CCC2=NOC(c3ccccc3)C2)cc1 (single isomer, unassigned; 12b)
28.2%	–	59.3%	–	–	–	O=C(CCCc1ccccc1)CC(O)c1ccccc1 (single isomer, unassigned; 24b)
11.2%	–	33.1%	–	–	–	COC(CC(=O)CCc1ccccc1)Cc1ccc(F)cc1 (configuration not stated)
